# LEDGF integ inh = blocks HIV-1 LEDGF/p75-dependent DNA integration; TR-FRET IN-LEDGF/p75 DNA integration, Eu/Cy5; inhibition, % at 3.7 µM; 0.64% of 370,000 active; AID 743269;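 active means inhibition above the screen-wide mean plus 3 SD, cut at about 13% in these data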;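 further: signal is the Cy5 over europium emission ratio at 671 and 618 nm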
# PRMT1 inh = inhibitors of human PRMT1; AID 652257; 1.3% of 370,000 active; recombinant PRMT1, activity-based probe fluorescence polarization; Q99873; inhibition, % at 2.79 µM;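 active means inhibition above about 21% made by adding two undisclosed values, limit read from the data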
# UHRF1 binding = UHRF1 methyl-DNA binding inhibition. Q96T88. UHRF1 binding to methylated oligo, TR-FRET. inhibition, % at 4.4 µM. 0.75% of 370,000 active. AID 687016; in the data active means inhibition above about 21%;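 further: UHRF1 SRA domain binding a hemimethylated CpG hairpin DNA probe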
# SIAE primary = human SIAE inhibition, primary screen; Q9HAT2; SIAE FP-Rh probe binding, fluorescence polarization; inhibition, % at 9.66 µM; 0.69% of 370,000 active; AID 1053197;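 active means inhibition above a cutoff: mean of compounds within the control limits plus 3 SD of those, cut at about 17% in these data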
# TDP2 inh = blocks human TDP2 phosphodiesterase activity; O95551; 0.34% of 370,000 active; recombinant TDP2, T5PNP hydrolysis, p-nitrophenol absorbance 415 nm; inhibition, % at 12.8 µM;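 active means inhibition above the mean of all tested compounds plus 3 SD, set per campaign, cut at about 25% in these data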
# Target sequence (O95551 whole entry, looked up): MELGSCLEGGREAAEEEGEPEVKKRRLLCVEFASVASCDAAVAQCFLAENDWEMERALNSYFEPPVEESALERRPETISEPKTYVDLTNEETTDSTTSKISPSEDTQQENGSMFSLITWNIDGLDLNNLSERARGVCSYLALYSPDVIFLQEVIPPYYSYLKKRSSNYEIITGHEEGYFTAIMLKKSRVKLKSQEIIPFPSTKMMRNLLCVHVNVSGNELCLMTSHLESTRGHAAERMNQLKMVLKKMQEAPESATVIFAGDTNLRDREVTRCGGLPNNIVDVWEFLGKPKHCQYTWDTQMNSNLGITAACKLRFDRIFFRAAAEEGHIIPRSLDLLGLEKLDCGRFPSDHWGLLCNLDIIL
#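 Test system: Human TDP2 enzyme | Reagent: 5 mM T5PNP | Compound dosing: 12.8 µM single point, 1% DMSO | Incubation: Enzyme reaction with compound for 2 h at 37 °C | Technique: p-Nitrophenol epi absorbance | Read-out: % inhibition relative to enzyme-containing and enzyme-free wells | Benchmarks: High control without enzyme, low control DMSO plus TDP2 | Replicates: Singlicate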
# MBD2 DNA inh = blocks human MBD2 binding to methylated DNA | TR-FRET, MBD2 binding to methylated oligonucleotide | inhibition, % at 4.4 µM | 0.31% of 370,000 active | AID 686964; in the data active means inhibition above about 13%
# Hits are given with their value; – = inactive. An excerpt weighted towards active compounds, which were near 3.3% of everything screened.
SMILES,LEDGF integ inh,PRMT1 inh,UHRF1 binding,SIAE primary,TDP2 inh,MBD2 DNA inh
CCc1ccc(NC(=O)c2cccc(NC3=NC4CS(=O)(=O)CC4S3)c2)cc1 (stereo not given),–,–,26.6,–,–,–
O=C(Nc1ccc(N2CCN(C(=O)c3ccco3)CC2)cc1)c1ccc(Br)cc1,–,–,70,–,–,–
c1ccc(-c2c[nH]c3cccc(C4CCCCC4)c23)cc1,–,–,–,–,–,–
COC(=O)c1ccc(NC(=O)CSC2=NCCN2)cc1,–,63,–,–,–,–
Cc1cc(C(=O)CSc2nnc(N)s2)c(C)n1Cc1ccco1,–,–,–,–,–,–
C=CCSC1=C(C#N)C(c2ccccc2OCC)CC(=O)N1 (stereo not given),–,22,–,–,–,–
CC1CCN(C(=S)c2cn(Cc3cccc(F)c3)c3ccccc23)CC1,–,–,29,–,–,–
CCN(CC)CCn1c(SCC(=O)NCCC2=CCCCC2)nc2c(sc3ccccc32)c1=O,–,22,–,–,–,–
COCCCNC(=O)C[C@H]1C[C@@]2(C(=O)OC)C(=C[C@H](COCc3ccccc3)O[C@@H]2C)N(Cc2cccc3ccccc23)C1=O,–,–,–,–,–,–
COc1cc2[nH]cc(C(=O)NCCc3ccccc3)c(=O)c2cc1OC,–,–,–,–,–,–
C=CCN(C)CC#CCCCCl,–,–,–,–,–,–
COC(=O)c1ccc(OC(=O)CCN2c3ccccc3Sc3ccccc32)cc1,–,–,–,–,–,–
O=C(O)c1sccc1Oc1ccc(NS(=O)(=O)c2cccc(F)c2)cc1,–,–,31,–,–,–
COC(=O)c1cc(-c2cccc(OCc3ccccc3)c2)c(=O)n2c1CCC2,–,–,–,–,–,–
CC(=O)Oc1ccc(N(C(C)=O)S(=O)(=O)c2ccccc2)c2ccccc12,–,–,–,–,–,–
Cc1nc2sc(C(c3ccco3)N3CCN(c4ccccc4F)CC3)c(O)n2n1 (stereo not given),–,–,–,–,–,–
CNC(=O)c1cccc2cccc(Sc3ccccc3C(=O)O)c12,–,–,29,–,–,–
COC(=O)[C@]12C[C@H](CC(=O)N3CCCC3)C(=O)N(CCC3=CCCCC3)C1=C[C@H](C1CCCC1)O[C@@H]2C,–,–,–,–,–,–
Cc1cc(=O)[nH]c(/N=C(\N)Nc2ccc3c(c2)OCCO3)n1,–,–,–,–,–,–
Cc1ccc(S(=O)(=O)N2CCOCC2)cc1NC(=O)CNCc1ccccn1,–,–,27,–,–,–
COc1ccc(S(=O)(=O)N2CCC(C(=O)N(C)Cc3ccc(C)o3)CC2)cc1OC,–,23.9,–,–,–,–
CC(C)C(C(=O)NC1CCCC1)N(CC1CCCO1)C(=O)CNS(=O)(=O)c1ccc(F)cc1 (stereo not given),–,–,28,–,–,–
CCCCNC(=O)C1CCCN1C(=O)Nc1cc(Cl)cc(Cl)c1 (stereo not given),–,–,–,–,–,–
CCOC(=O)C1=C(COC(=O)c2sccc2C)NC(=O)NC1C (stereo not given),–,–,–,–,–,–
CCN(C1CCCCC1)S(=O)(=O)c1ccc(OC)c(C)c1,–,–,24,–,–,–
SMILES,LEDGF integ inh,PRMT1 inh,UHRF1 binding,SIAE primary,TDP2 inh,MBD2 DNA inh
COC(=O)[C@]12C[C@H](CC(=O)NCc3ccccc3)C(=O)N(Cc3ccc(Cl)cc3Cl)C1=C[C@H](COCc1ccccc1)O[C@@H]2C,–,–,–,–,–,–
O=C(CNc1ccc2c(c1)OCO2)N/N=C\c1ccccc1Cl,–,22,–,–,–,–
CC(C)(C)c1cc(CCC(=O)NCCc2ccccn2)cc(C(C)(C)C)c1O,–,–,–,–,–,–
CC(C)CN1C(=O)C[C@@]2(C(=O)N(C)c3ccc(NS(=O)(=O)c4ccc(F)cc4)cc32)C1c1ccccc1 (stereo not given in full),–,–,–,–,–,–
CC(C)c1ccc(S(=O)(=O)N2CCN(CC(=O)Nc3ccc(Cl)cc3F)CC2)cc1,–,–,–,–,–,–
O=C(CSc1nc2ccccc2c(=O)n1-c1ccccc1F)Nc1ccc2c(c1)CCC2,–,–,–,–,–,–
COc1cc(C(=O)OCC(=O)c2cc(C)n(CC3CCCO3)c2C)cc(OC)c1C (stereo not given),–,–,21,–,–,–
O=C(NC1CCSc2ccccc21)c1cc([N+](=O)[O-])ccc1N1CCOCC1 (stereo not given),14,–,–,–,–,–
N=C1C(=O)OCC1c1ccccc1NC(=O)c1ccc(F)cc1 (stereo not given),–,–,50.9,–,–,–
O=C(NC1CCN(S(=O)(=O)c2ccc(Cl)cc2)CC1)c1cccnc1,–,–,31,–,–,–
COc1ccc(-n2c(Cc3cccs3)nnc2SCC(=O)Nc2ccc(OCc3ccccc3)cc2)cc1,–,–,–,–,–,–
COc1ccc(N(C(=O)c2ccco2)C(C(=O)NC2CCCC2)c2ccncc2)cc1OC (stereo not given),–,–,23,–,–,–
COc1ccc2nc(NNC(=O)c3cc(=O)c4ccccc4o3)sc2c1,–,22,–,–,–,–
CCOc1ccc(C(=O)Nc2ccc3c(c2)OCO3)cc1OCC,–,–,24.7,–,–,–
CCOc1ccc(NC(=O)CN(C)C(=O)c2csc3c2CCCC3)cc1OCC,–,–,–,–,–,–
Cc1ccc2cccc(OC(=O)/C=C\c3ccccc3)c2n1,–,–,26.9,–,–,–
O=C1NN(c2ccc(Cl)cc2)C(=O)/C1=C\c1ccc(-c2cccc(C(=O)O)c2)o1,–,–,28,–,–,–
Oc1c(CN2CCOCC2)cc(CN2CCOCC2)cc1CN1CCOCC1,–,–,24,–,–,–
CC(=O)Nc1cccc(NC(=O)C2CCCN2C(=O)Nc2cccc(C)c2)c1 (stereo not given),–,–,–,–,–,–
COc1ccc(S(=O)(=O)Nc2ccc(O)c(Sc3ncn[nH]3)c2)cc1,–,–,–,–,–,–
COc1ccccc1COCC(O)CN(Cc1ccco1)Cc1ccccc1O (stereo not given),–,–,25.3,–,–,–
Cc1cc(C)cc(CC(=O)N2CCC2(C)C(=O)NS(=O)(=O)c2cccc(F)c2)c1 (stereo not given),–,–,21,–,–,–
CSc1cc(-c2ccco2)oc1C(=O)c1ccco1,–,25,–,–,–,–
CC(=O)Nc1ccc(SCc2ncc(-c3ccccc3)o2)cc1,–,22,–,–,–,–
COc1cc2ccccc2cc1C(=O)O,–,–,–,–,–,–
C=CS(=O)(=O)N(Cc1ccc(C)cc1)[C@@H](CO)C(=O)OC,–,–,–,–,–,–
COC1=C[C@H](C(=O)N[C@H]2CCCC[C@@H]2NC(C)=O)[C@@]2(C)Cc3ccccc3[C@H]2CC1=O,–,–,–,–,–,–

# Assay outcomes as filed in PubChem.
